Myeloid diff MLP = compounds promoting myeloid differentiation | calls only at 10 µM | 360,000 compounds, 1% hits | AID 624256 | ER-HoxA9 myeloid progenitors, lysozyme-GFP differentiation, flow cytometry;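 active means normalized GFP-positive differentiation at or above the plate's own cutoff, the solvent-only control mean plus 3 SD; inconclusive means no clear call, values can overlap the other calls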;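 further: cells exposed to compound for four days before flow analysis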
DSG3 Ab inh = inhibitors of pemphigus antibody binding to human desmoglein-3. DSG3-coupled beads, scFv-anti-DSG3-GFP binding, flow cytometry; active compounds read low. binding (percent of control), % at 10 µM. 310,000 compounds, 0.48% hits. P32926;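 active means binding more than 3 SD below its plate's average and above zero; inconclusive means below that plate limit but binding exactly zero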;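 further: hits lower antibody fragment binding to DSG3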
Target sequence (P32926 whole entry, looked up, the tested form may be a part): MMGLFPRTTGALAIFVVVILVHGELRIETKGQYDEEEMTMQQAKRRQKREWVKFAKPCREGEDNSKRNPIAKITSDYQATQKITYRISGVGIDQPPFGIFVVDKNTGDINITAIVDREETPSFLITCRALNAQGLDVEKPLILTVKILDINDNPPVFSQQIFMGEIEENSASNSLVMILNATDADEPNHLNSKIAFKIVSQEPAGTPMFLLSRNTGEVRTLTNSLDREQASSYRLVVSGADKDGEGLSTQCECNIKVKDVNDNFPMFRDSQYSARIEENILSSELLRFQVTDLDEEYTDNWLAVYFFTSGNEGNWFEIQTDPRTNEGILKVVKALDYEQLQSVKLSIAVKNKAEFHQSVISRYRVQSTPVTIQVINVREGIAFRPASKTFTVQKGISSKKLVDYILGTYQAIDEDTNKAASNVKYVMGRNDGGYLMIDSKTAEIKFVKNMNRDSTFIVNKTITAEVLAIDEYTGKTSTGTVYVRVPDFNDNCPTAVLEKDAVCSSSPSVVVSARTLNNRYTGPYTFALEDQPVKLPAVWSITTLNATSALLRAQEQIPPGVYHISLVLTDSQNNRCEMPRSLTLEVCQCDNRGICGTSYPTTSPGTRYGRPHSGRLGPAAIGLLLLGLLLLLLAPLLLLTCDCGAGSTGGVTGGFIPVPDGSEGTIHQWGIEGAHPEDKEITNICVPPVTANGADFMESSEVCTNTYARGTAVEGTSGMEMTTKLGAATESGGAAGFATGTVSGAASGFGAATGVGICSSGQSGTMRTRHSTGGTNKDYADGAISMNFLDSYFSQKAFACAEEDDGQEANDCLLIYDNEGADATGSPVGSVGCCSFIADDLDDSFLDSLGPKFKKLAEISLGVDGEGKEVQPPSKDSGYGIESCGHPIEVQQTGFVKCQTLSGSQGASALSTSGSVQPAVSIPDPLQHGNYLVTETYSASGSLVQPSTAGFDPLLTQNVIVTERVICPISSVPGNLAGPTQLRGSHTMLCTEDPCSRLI
Vif inh = blocks HIV Vif function | inhibition, % at 7.49 µM | HEK293T cells, Vif self-association by quenched fluorescence, imaging, 24 h | AID 602346 | 340,000 compounds, 0.35% hits; in the data active means inhibition above about 50%, passing the limit was not always enough; inconclusive means no clear call, values can overlap the other calls; inactive means below about 31%
T cell HTS = T cell immune modulators affecting CD8 T cell-vesicle binding | 330,000 compounds, 0.068% hits | response (vesicle binding), % at 7 µM | 2C CD8+ T cell-vesicle binding, flow cytometry; active compounds read low;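 active means response, share of CD8 T cells binding vesicles, and their 90th percentile fluorescence all below set limits, cut at about 80% in these data, passing the limit was not always enough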;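 further: values below 100% mean blocked vesicle binding to the CD8+ T cells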
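Benchmarks: naked versus QL9-loaded vesicles / Assay system: purified 2C TCR transgenic mouse naive CD8+ T cells / Technique: high-throughput flow cytometry with anti-B7-1 and anti-CD8 staining / Timing: Cell–vesicle co-incubation 1.5 h at 37 °C, staining 20 min on ice / Read-out: percent CD8+ FL2 mean versus row control / Probe or stimulus: QL9-loaded Drosophila micro-vesicles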
The depositor's hits bear a star; i = inactive; ? = inconclusive; nt = no result given; + = active, no number. Sampled rows, rich in hits. Any-hit rate of the full collection: about 1.7%.

SMILES | Myeloid diff MLP | DSG3 Ab inh | Vif inh | T cell HTS
COc1ccc(-c2cc(=O)oc3c(C)c(OC(C)C(C)=O)ccc23)cc1 (stereo unspecified) | + | 90 | 8 | 287
Nc1nc2c(ncn2COC(CO)CO)c(=O)[nH]1 | + | 102 | -5 | 536
Cc1ccc(C(=O)N(Nc2nc3ccccc3s2)C(=O)c2ccc(C)cc2)cc1 | i | 83 | -15 | 228
COc1ccc(OCc2cccc(C(=O)Nc3cc(C)on3)c2)cc1 | i | 93 | 2 | 481
CC(=O)c1ccc(NC(=O)CN2C(=O)/C(=C/C=C/c3ccccc3)SC2=S)cc1 | i | 80* | -1 | 290
CSc1nc(N)nc2c1ncn2CC(=O)NCC1CCCO1 (stereo unspecified) | i | 99 | 3 | 270
CCOC(=O)c1ccc(NC(=S)N2CCN(S(C)(=O)=O)CC2)cc1 | i | 57* | -4 | 353
O=C(NCc1cc(C(F)(F)F)ccc1Cl)c1cccc2c1C(=O)c1ccc(N3CCCCC3)cc1S2(=O)=O | ? | 129 | 3 | i
CCN(CC(=O)Nc1c(F)cccc1F)C(=O)CCC(=O)c1ccc(C)cc1 | i | 102 | 2 | 218
COc1ccc(/C=N/NC(=O)CNC(=O)/C=C/c2ccccc2OC)cc1 | + | 94 | 1 | 160
NSc1nc(N)c2nc(-c3ccccc3)c(-c3ccccc3)nc2n1 | i | 67* | 8 | 296
O=C(NC1CCCCC1)C(c1ccc(O)cc1)N(CC1CCCO1)C(=O)C1COc2ccccc2O1 (stereo unspecified) | i | 78* | 0 | 698
CC(=O)Nc1ccc(CN(C)c2c(C)nc3ccc(C(=O)Nc4ccc(Cl)c(Cl)c4)cn23)cc1 | i | nt | 0 | nt
CC(=O)Nc1ccc(OCC(O)Cn2c3ccccc3c3ccccc32)c(C)c1 (stereo unspecified) | i | 79 | -8 | 285
CCCCN(Cc1ccc(C(=O)N[C@H](C(=O)O)C(C)C)cc1)C(=O)C(c1ccccc1)c1ccccc1 | i | 105 | 23 | 344
Cc1onc(-c2ccccc2Cl)c1C(=O)N1CCN(C)CC1 | i | 100 | 51* | 199
COc1cccc(/C=N/NC(=S)NCCc2ccccc2)c1OC | i | 70* | nt | 180
CC1(C)CC(=O)C(C=Nc2cc(C(=O)c3ccccc3)ccc2N)=C(O)C1 | + | 105 | -3 | 230
CC1Cc2nc(SCC(=O)NCc3ccccc3)n(Cc3ccccc3)c(=O)c2S1 (stereo unspecified) | i | 116 | -7 | 656
O=C(Cn1c(=O)cnc2ccccc21)Nc1ccccc1N1CCOCC1 | i | 101 | 0 | 366
c1coc(-c2cc3nc(NC4CCCCC4)ccn3n2)c1 | i | nt | nt | nt
C/C(Cl)=C\Cn1c(N2CCCC2)nc2c1c(=O)[nH]c(=O)n2C | i | 101 | -1 | 233
CCN1C(=O)c2cccc3c(N)ccc(c23)C1=O | i | 93 | nt | 125
Cc1noc(C)c1NC(=O)N(C)C[C@H]1Oc2ccc(NC(=O)Cc3ccccc3)cc2C(=O)N([C@H](C)CO)C[C@@H]1C | i | nt | 0 | 504
Cc1ccc2nc(NC(=O)CN3C(=O)NC4(CCCCC4)C3=O)sc2c1 | i | 96 | -11 | 971
SMILES | Myeloid diff MLP | DSG3 Ab inh | Vif inh | T cell HTS
CC(C(=O)O)N1C(=O)/C(=C/C=C/c2ccco2)SC1=S (stereo unspecified) | i | 69* | nt | 244
C[C@@H]1CN([C@H](C)CO)S(=O)(=O)c2ccc(C#CC3CCCC3)cc2O[C@H]1CN(C)C(=O)Cc1ccccc1 | i | nt | -1 | nt
Cc1onc(-c2ccccc2)c1C(=O)OCc1nnc(-c2ccc([N+](=O)[O-])cc2)o1 | i | 106 | -3 | 563
O=[N+]([O-])c1cccc2cn[nH]c12 | + | 100 | -6 | 564
CCOC(=O)c1[nH]c2c(c1-c1ccccc1)C(=O)CC(c1ccc(OCC)cc1)C2 (stereo unspecified) | i | -0.8* | 10 | 252
COc1ccccc1N1CCN(c2ccc3c(c2)S(=O)(=O)c2cccc(C(=O)NCc4ccc(F)cc4)c2C3=O)CC1 | i | 112 | -2 | nt
O=C(Nc1ccc(Cl)cc1)C1Cc2c(-c3ccccc3Oc3ccccc3)ccnc2O1 (stereo unspecified) | i | nt | -13 | nt
CC1(C)N=C(N)N=C(N)N1c1ccc(OCC(=O)N2CCOCC2)c(Cl)c1 | + | 98 | 2 | nt
CCCCc1ccc(-c2csc(/C(C#N)=C\c3ccco3)n2)cc1 | + | 88 | 51* | 222
COC(=O)c1nn(-c2ccccc2)c(-c2ccccc2)c1C(=O)c1ccccc1 | i | 113 | 50* | 338
COC(=O)c1ccc(C(=O)OC)c(NS(C)(=O)=O)c1 | i | 97 | 72* | 340
CC(=O)Oc1ccccc1Cn1c(C)c(C(=O)NCc2ccc(Cl)c(Cl)c2)sc1=O | i | nt | -2 | nt
COc1ccc(C(=O)NC2CC3CCCC(C2)N3Cc2ccccc2)cc1OC (stereo unspecified) | i | 104 | 52* | 548
CN(Cc1ccccc1)C(=O)c1csc([C@@H]2O[C@H](CO)[C@H](O)[C@H](O)[C@H]2O)n1 | i | nt | -7 | nt
COc1ccc(CN2C(=O)CN(S(C)(=O)=O)CC2(C)C(=O)Nc2c(C)cccc2C)cc1 (stereo unspecified) | i | nt | nt | nt
COC(=O)C1=NNC(C(=O)c2ccco2)C1c1ccccc1 (stereo unspecified) | i | 99 | 2 | 361
CC(=O)N/C(=C\c1ccccc1)C(=O)OCC(=O)N(C)C1CCS(=O)(=O)C1 (stereo unspecified) | i | 103 | -4 | 147
CCc1ccc2[nH]c3nc(SCC(=O)NNC(=O)c4ccc(C(C)(C)C)cc4)nnc3c2c1 | i | nt | 90* | 567
CC(C)C1C(=O)N(Cc2cn(CCC3OCCCO3)nn2)CCS(=O)(=O)N1Cc1ccc(-c2cccc(N(C)C)c2)cc1 (stereo unspecified) | i | 100 | -1 | nt
OCCCCNCc1cc(Br)ccc1OCc1ccccc1F | i | 108 | -13 | 27*
COc1cc(NC(=O)C2(C)CCN2C(=O)C(C)C)cc(OC)c1OC (stereo unspecified) | i | nt | 12 | nt
Cc1nc(Nc2ccccc2)sc1C(=O)c1ccccc1 | i | 80* | -3 | 244
COc1ccc(NC(=O)NC2CCCCCCC2)cc1 | i | 101 | -3 | 69*
CCCCCCC#Cc1ccc2c(c1)COc1c3ccccc3nn1-2 | i | 101 | -2 | 0.0*
Cc1ccc(S(=O)(=O)NC(=O)C2(C)CCN2C(=O)C2CCCCC2)cc1 (stereo unspecified) | i | nt | -5 | nt
SMILES | Myeloid diff MLP | DSG3 Ab inh | Vif inh | T cell HTS
CC(OC(=O)Cc1ccccc1[N+](=O)[O-])C(=O)NC(=O)NC1CCCCC1 (stereo unspecified) | i | 94 | -2 | 267
Cc1ccc(NC(=O)Cc2ccc([N+](=O)[O-])cc2)c(Br)c1 | i | 6.2* | 4 | 212
CCn1c2ccccc2c2cc(NC(=O)COC(=O)c3ccc(NC(=O)CC#N)cc3)ccc21 | i | 69* | nt | 107
O=C1c2cccnc2-c2ncccc21 | i | 106 | -6 | 531
CN(C)c1ccc(/C=C2/NC(=O)NC2=O)cc1 | i | 96 | nt | 292
Cc1cc(/C=C2/C(=O)N(C)C(=S)N2C)c(C)n1C1CC1 | + | 96 | 9 | 117
Cc1ccc(F)cc1C(=O)N1CCCCC1c1cc(C(=O)NC(C)C)no1 (stereo unspecified) | i | nt | 30 | nt

Bioassay records as filed in PubChem BioAssay.
